Measured values from ChEMBL document CHEMBL3102843, “Synthesis and antifungal activity of substituted 2,4,6-pyrimidinetrione carbaldehyde hydrazones” (Bioorg Med Chem, 2014).
In brackets after ≈: the same amount, converted by molar mass. Activity calls are given as the source filed them. The rule behind the calls is not given here.

Legend:
Nakaseomyces glabratus = assay: Antifungal activity against Candida glabrata ATCC 48435 after 48 to 72 hrs by broth microdilution method; assay type: functional
Method in brief: (§1)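 Broth microdilution per NCCLS. Organisms were subcultured on Sabouraud agar. Inoculum was 5–7 colonies from YM agar in sterile water, adjusted to 0.5 McFarland at 530 nm (1–5×10⁶ cells/mL stock), held 30 min at RT, then diluted 1:50 in HEPES-buffered RPMI 1640. DMSO stocks were twofold-diluted, with final DMSO ≤1%. Plates ran 48–72 h at 35 °C, humid. MIC is the lowest concentration giving ≥80% growth reduction vs drug-free wells, scored visually. Fluconazole or amphotericin B ran as drug control.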

Candida albicans = assay: Antifungal activity against Candida albicans ATCC 10231 after 48 to 72 hrs by broth microdilution method; assay type: functional; method in brief: as §1

Row | Compound | MIC80 (Nakaseomyces glabratus) | MIC80 (Candida albicans)
1 | COc1ccc(C(=O)N/N=C(\C)C2C(=O)NC(=O)NC2=O)cc1 | inactive | inactive
2 | CN1C(=O)C(/C=N/c2ccc(-c3ccccc3)cc2)C(=O)N(C)C1=O | inactive | inactive
3 | C/C(=N\NS(=O)(=O)c1ccccc1)C1C(=O)N(C)C(=O)N(C)C1=O | inactive | inactive
4 | C/C(=N\NC(=O)c1ccc([N+](=O)[O-])cc1)C1C(=O)N(C)C(=O)N(C)C1=O | inactive | inactive
5 | O=C1NC(=O)C(C(=NNc2ccc(C(=O)O)cc2)C2C(=O)NC(=O)NC2=O)C(=O)N1 | 125 µg/mL (≈ 300 µM) | inactive
6 | CCCCN1C(=O)NC(=O)C(/C(=N/Nc2ccc([N+](=O)[O-])cc2[N+](=O)[O-])c2ccccc2)C1=O (stereo unspecified) | inactive | inactive
7 | C/C(=N\NC(=O)c1ccc([N+](=O)[O-])cc1)C1C(=O)NC(=O)NC1=O | 125 µg/mL (≈ 375 µM) | inactive
8 | COc1ccc(/N=C(\C)C2C(=O)NC(=O)NC2=O)cc1 | inactive | inactive
9 | O=C1NC(=O)C(/C=N/NS(=O)(=O)c2ccccc2)C(=O)N1 | inactive | inactive
10 | O=C1NC(=O)C(/C=N/C2N=NN=N2)C(=O)N1 | inactive | inactive
11 | Cc1ccc(S(=O)(=O)N/N=C/C2C(=O)N(C)C(=O)N(C)C2=O)cc1 | inactive | inactive
12 | COc1ccc(C(=O)N/N=C(\C)C2C(=O)N(C)C(=O)N(C)C2=O)cc1 | inactive | inactive
13 | CN(C)c1ccc(C=C2C(=O)NC(=O)NC2=O)cc1 | inactive | 62 µg/mL (≈ 239 µM)
14 | O=C1NC(=O)C(/C=N/c2ccccc2)C(=O)N1 | inactive | inactive
15 | CN/N=C/C1C(=O)NC(=O)NC1=O | inactive | inactive
16 | COc1cc(OC)c(C=C2C(=O)N(C)C(=O)N(C)C2=O)c(OC)c1 | inactive | inactive
17 | C/C(=N\Nc1ccc([N+](=O)[O-])cc1)C1C(=O)NC(=O)N(c2ccccc2)C1=O (stereo unspecified) | 16 µg/mL (≈ 42 µM) | 31.5 µg/mL (≈ 82.6 µM)
18 | CN1C(=O)C(=Cc2ccc(O)cc2O)C(=O)N(C)C1=O | 2 µg/mL (≈ 7.24 µM) | inactive
19 | CN1C(=O)C(=Cc2ccc(N(C)C)cc2)C(=O)N(C)C1=O | inactive | inactive
20 | COC(=O)N/N=C/C1C(=O)NC(=O)NC1=O | inactive | inactive
21 | COC(=O)N/N=C(\C)C1C(=O)N(C)C(=O)N(C)C1=O | inactive | inactive
22 | C/C(=N\c1ccncc1)C1C(=O)NC(=O)NC1=O | inactive | inactive
23 | C/C(=N\c1ccncc1)C1C(=O)N(C)C(=O)N(C)C1=O | inactive | inactive
24 | C/C(=N\c1ccccc1)C1C(=O)NC(=O)NC1=O | inactive | inactive
25 | CN1C(=O)C(/C=N/C2N=NN=N2)C(=O)N(C)C1=O | inactive | inactive
26 | O=C1NC(=O)N(c2ccccc2)C(=O)/C1=C\c1ccc(O)cc1 | inactive | inactive

Row | Compound | MIC80 (Nakaseomyces glabratus) | MIC80 (Candida albicans)
27 | O=C1NC(=O)C(=Cc2cccc3ccccc23)C(=O)N1 | inactive | 125 µg/mL (≈ 469 µM)
28 | COc1ccc(/N=C/C2C(=O)NC(=O)NC2=O)cc1 | inactive | inactive
29 | O=C1NC(=O)C(/C=N/Nc2ccccc2)C(=O)N1 | 2 µg/mL (≈ 8.12 µM) | 4 µg/mL (≈ 16.2 µM)
30 | CN1C(=O)C(/C(=N/Nc2ccc([N+](=O)[O-])cc2[N+](=O)[O-])c2ccc(O)cc2)C(=O)N(C)C1=O | inactive | inactive
31 | COC(=O)N/N=C/C1C(=O)N(C)C(=O)N(C)C1=O | inactive | inactive
32 | CN1C(=O)C(/C=N/c2cccc(O)c2)C(=O)N(C)C1=O | inactive | inactive
33 | C/C(=N\c1ccccc1)C1C(=O)N(C)C(=O)N(C)C1=O | inactive | inactive
34 | CN1C(=O)C(/C=N/c2ccccn2)C(=O)N(C)C1=O | inactive | inactive
35 | O=C1NC(=O)N(c2ccccc2)C(=O)C1/C(=N/Nc1ccc([N+](=O)[O-])cc1[N+](=O)[O-])c1ccccc1 (stereo unspecified) | inactive | inactive
36 | O=C1NC(=O)C(/C=N/c2ccccn2)C(=O)N1 | inactive | inactive
37 | C/C(=N\c1ccc(O)cc1)C1C(=O)NC(=O)NC1=O | inactive | inactive
38 | O=C1NC(=O)C(=Cc2ccc(O)cc2)C(=O)N1 | inactive | inactive
39 | CN1C(=O)C(/C=N/c2nnc[nH]2)C(=O)N(C)C1=O | inactive | inactive
40 | C/C(=N\Nc1ccccc1)C1C(=O)NC(=O)NC1=O | 2 µg/mL (≈ 7.68 µM) | 2 µg/mL (≈ 7.68 µM)
41 | O=C1NC(=O)C(/C(=N/Nc2ccc([N+](=O)[O-])cc2[N+](=O)[O-])c2ccccc2)C(=O)N1 | inactive | inactive
42 | C/C(=N\NS(=O)(=O)c1ccccc1)C1C(=O)NC(=O)NC1=O | inactive | inactive
43 | O=C1NC(=O)C(/C=N/c2ccc([N+](=O)[O-])cc2)C(=O)N1 | inactive | inactive
44 | CN/N=C(\C)C1C(=O)N(C)C(=O)N(C)C1=O | inactive | inactive
45 | CN1C(=O)C(/C=N/NC(=O)c2ccccc2)C(=O)N(C)C1=O | inactive | inactive
46 | COc1ccc(C=C2C(=O)N(C)C(=O)N(C)C2=O)cc1 | inactive | inactive
47 | O=C1NC(=O)C(=Cc2ccco2)C(=O)N1 | inactive | inactive
48 | C/C(=N\NC(=O)c1ccccc1)C1C(=O)N(C)C(=O)N(C)C1=O | inactive | inactive
49 | O=C1NC(=O)C(/C=N/c2ccc(O)cc2)C(=O)N1 | inactive | inactive
50 | O=C1NC(=O)C(/C=N/Nc2ccc([N+](=O)[O-])cc2[N+](=O)[O-])C(=O)N1 | 125 µg/mL (≈ 372 µM) | inactive
51 | O=C1NC(=O)C(/C=N/n2cnnc2)C(=O)N1 | inactive | inactive
52 | C/C(=N\c1ccc(O)cc1)C1C(=O)N(C)C(=O)N(C)C1=O | inactive | inactive

Row | Compound | MIC80 (Nakaseomyces glabratus) | MIC80 (Candida albicans)
53 | CN1C(=O)C(=C/C=C/c2ccccc2)C(=O)N(C)C1=O | 125 µg/mL (≈ 462 µM) | 62 µg/mL (≈ 229 µM)
54 | C/C(=N\CCCCCC(=O)O)C1C(=O)NC(=O)NC1=O | inactive | inactive
55 | C/C(=N\NS(=O)(=O)c1ccc(C)cc1)C1C(=O)NC(=O)NC1=O | inactive | inactive
56 | O=C1NC(=O)C(=Cc2ccccc2O)C(=O)N1 | 8 µg/mL (≈ 34.5 µM) | inactive
57 | COC(=O)N/N=C(\c1ccc(O)cc1)C1C(=O)N(C)C(=O)N(C)C1=O | inactive | inactive
58 | O=C1NC(=O)C(=C/C=C/c2ccccc2)C(=O)N1 | inactive | 62 µg/mL (≈ 256 µM)
59 | CN1C(=O)C(/C=N/NS(=O)(=O)c2ccccc2)C(=O)N(C)C1=O | inactive | inactive
60 | C/C(=N\Nc1ccc([N+](=O)[O-])cc1[N+](=O)[O-])C1C(=O)NC(=O)NC1=O | inactive | inactive
61 | COc1ccc(/N=C/C2C(=O)N(C)C(=O)N(C)C2=O)cc1 | inactive | inactive
62 | C/C(=N\Nc1ccc([N+](=O)[O-])cc1[N+](=O)[O-])C1C(=O)N(C)C(=O)N(C)C1=O | inactive | inactive
63 | CN1C(=O)C(/C=N/c2ccc(O)cc2)C(=O)N(C)C1=O | inactive | inactive
64 | O=C1NC(=O)C(=Cc2ccccc2)C(=O)N1 | inactive | inactive
65 | C/C(=N\NC(=O)c1ccccc1)C1C(=O)NC(=O)NC1=O | inactive | inactive
66 | COC(=O)N/N=C(\C)C1C(=O)NC(=O)NC1=O | inactive | inactive
67 | O=C1NC(=O)C(/C=N/c2ccc(-c3ccccc3)cc2)C(=O)N1 | inactive | inactive
68 | CN1C(=O)C(=Cc2ccc(O)cc2)C(=O)N(C)C1=O | inactive | inactive
69 | CN1C(=O)C(/C=N/c2ccccc2)C(=O)N(C)C1=O | inactive | inactive
70 | CN1C(=O)C(/C=N/n2cnnc2)C(=O)N(C)C1=O | inactive | inactive
71 | CN1C(=O)C(/C=N/N)C(=O)N(C)C1=O | 16 µg/mL (≈ 80.7 µM) | 125 µg/mL (≈ 631 µM)
72 | CN1C(=O)C(/C=N/c2ccc([N+](=O)[O-])cc2)C(=O)N(C)C1=O | inactive | inactive
73 | C/C(=N\N)C1C(=O)NC(=O)NC1=O | inactive | inactive
74 | O=C1NC(=O)C(/C=N/c2nnc[nH]2)C(=O)N1 | inactive | inactive
75 | COc1ccc(/N=C(\C)C2C(=O)N(C)C(=O)N(C)C2=O)cc1 | inactive | inactive
76 | CN1C(=O)C(/C(=N/Nc2ccc(C(=O)O)cc2)c2ccccc2)C(=O)N(C)C1=O | inactive | inactive
77 | O=C1NC(=O)C(=Cc2ccc3ccccc3c2)C(=O)N1 | inactive | 125 µg/mL (≈ 469 µM)
78 | COc1ccc(C=C2C(=O)N(C)C(=O)N(C)C2=O)c(OC)c1OC | inactive | inactive
